# Source: ChEMBL document CHEMBL4145607, “Tamarixetin Exhibits Anti-inflammatory Activity and Prevents Bacterial Sepsis by Increasing IL-10 Production” (J Nat Prod, 2018)
# Calls of active or inactive are those of the source. No cut-off for these calls is given here.
# How the values were obtained:
# BMDC [1] = test: Inhibition of LPS-induced immune response in C57BL/6 mouse BMDC assessed as reduction in IL-12p70 secretion up to 25 uM pretreated for 30 mins followed by LPS-challenge measured after 6 hrs by ELISA; type: functional, cell-based
# In short: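 Mouse BMDCs (female C57BL/6 bone marrow, GM-CSF-derived, ≥90% CD11c+ on day 7) pretreated 30 min with graded compound concentrations, then stimulated with LPS 50 ng/mL for 6 h. Supernatant TNF-α, IL-6, IL-10 and IL-12p70 quantified by sandwich ELISA. Mean ± SEM vs LPS-only cells; experiments repeated at least three times.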
# BMDC [2] = test: Inhibition of LPS-induced immune response in C57BL/6 mouse BMDC assessed as reduction in IL-6 secretion at 25 uM treated 6 hrs post LPS-challenge measured after 30 mins by ELISA; type: functional, cell-based
# In short: (§1)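 Bone marrow DCs from 6-week-old female C57BL/6 mice, RBC-lysed, cultured in RPMI-1640/10% FBS with 10 ng/mL rmGM-CSF, 37 °C, 5% CO2. Cells given LPS 50 ng/mL for 6 h, then 25 μM compound added for 30, 60, 90 or 120 min. Supernatant TNF-α, IL-6, IL-10, IL-12p70 measured by sandwich ELISA. Mean ± SEM, compared with LPS-only DCs.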
# BMDC [3] = test: Inhibition of LPS-induced immune response in C57BL/6 mouse BMDC assessed as reduction in TNFalpha secretion at 25 uM treated 6 hrs post LPS-challenge measured after 30 mins by ELISA; type: functional, cell-based; in short: as §1
# BMDC [4] = test: Inhibition of LPS-induced immune response in C57BL/6 mouse BMDC assessed as increase in IL10 secretion at 25 uM treated 6 hrs post LPS-challenge measured after 60 to 120 mins by ELISA; type: functional, cell-based; in short: as §1
# BMDC [5] = test: Increase in microRNA146a expression in LPS-induced C57BL/6 mouse BMDC at 25 uM pretreated for 30 mins followed by LPS-challenge measured after 6 hrs by qRT-PCR analysis; type: functional, cell-based
# In short: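 Total RNA was extracted from BMDCs with TRIzol and reverse transcribed. miR-146a, miR-155 and miR-187 were quantified by real-time qPCR with gene-specific primers.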
# Mus musculus [6] = test: Antiinflammatory activity in Balb/c mouse model of LPS-induced endotoxemia assessed as reduction in serum TNFalpha level at 1 mg/kg, ip pretreated for 1 hr followed by LPS-challenge measured after 2 hrs by ELISA; type: functional, organism-based
# In short: (§2)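 BALB/c mice were dosed with 1 mg·kg−1 i.p. 1 h before LPS 10 mg·kg−1 i.p. Serum was taken 2 h later, and TNF-α, IL-6 and IL-10 were measured by sandwich ELISA. Means ± SEM.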
# Mus musculus [7] = test: Antiinflammatory activity in Balb/c mouse model of LPS-induced endotoxemia assessed as reduction in serum IL6 level at 1 mg/kg, ip pretreated for 1 hr followed by LPS-challenge measured after 2 hrs by ELISA; type: functional, organism-based; in short: as §2
# Mus musculus [8] = test: Antiinflammatory activity in Balb/c mouse model of LPS-induced endotoxemia assessed as reduction in IL6 level in lungs at 1 mg/kg, ip pretreated for 1 hr followed by LPS-challenge measured after 12 hrs by ELISA; type: functional, organism-based
# In short: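 BALB/c mice got 1 mg·kg−1 i.p. 1 h before i.p. LPS 10 mg·kg−1. After 12 h, TNF-α and IL-6 in lung lysates were measured by sandwich ELISA. Means ± SEM.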
# BMDC [9] = test: Inhibition of Escherichia coli DH5alpha infection-induced immune response in C57BL/6 mouse BMDC assessed as reduction in IL-12p70 secretion at 25 uM pretreated for 30 mins followed by Escherichia coli DH5alpha infection for 6 hrs by ELISA; type: functional, cell-based
# In short: (§3)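 C57BL/6 BMDCs received 25 μM compound and E. coli DH5α, 3 × 10^6 CFU·mL−1. Schedules were: compound 30 min before a 6 h infection; co-addition for 6 h; or compound for 30, 60, 90 or 120 min plus 6 h infection. Supernatant TNF-α, IL-6, IL-10 and IL-12p70 were measured by ELISA. At least three experiments in triplicate.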
# BMDC [10] = test: Inhibition of Escherichia coli DH5alpha infection-induced immune response in C57BL/6 mouse BMDC assessed as reduction in IL-6 secretion at 25 uM pretreated for 60 to 120 mins followed by Escherichia coli DH5alpha infection for 6 hrs by ELISA; type: functional, cell-based; in short: as §3
# BMDC [11] = test: Inhibition of Escherichia coli K1 infection-induced immune response in C57BL/6 mouse BMDC assessed as reduction in IL-6 secretion at 25 uM pretreated for 30 mins followed by Escherichia coli K1 infection for 6 hrs by ELISA; type: functional, cell-based
# In short: (§4)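 BMDCs from C57BL/6 mice were given 25 μM compound and E. coli K1, […]. Timing was: compound 30 min before a 6 h infection; cotreatment for 6 h; or compound for 30–120 min with 6 h infection. Supernatant cytokines (TNF-α, IL-6, IL-10, IL-12p70) were measured by ELISA. At least three experiments in triplicate.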
# BMDC [12] = test: Inhibition of Escherichia coli K1 infection-induced immune response in C57BL/6 mouse BMDC assessed as reduction in IL-12p70 secretion at 25 uM pretreated for 30 mins followed by Escherichia coli K1 infection for 6 hrs by ELISA; type: functional, cell-based; in short: as §4
# BMDC [13] = test: Inhibition of Escherichia coli K1 infection-induced immune response in C57BL/6 mouse BMDC assessed as increase in IL10 secretion at 25 uM pretreated for 30 mins followed by Escherichia coli K1 infection for 6 hrs by ELISA; type: functional, cell-based; in short: as §4
# BMDC [14] = test: Inhibition of Escherichia coli K1 infection-induced immune response in C57BL/6 mouse BMDC assessed as reduction in TNFalpha secretion at 25 uM pretreated for 60 to 120 mins followed by Escherichia coli K1 infection for 6 hrs by ELISA; type: functional, cell-based; in short: as §4
# BMDC [15] = test: Inhibition of Escherichia coli K1 infection-induced immune response in C57BL/6 mouse BMDC assessed as reduction in IL-12p70 secretion at 25 uM pretreated for 60 to 120 mins followed by Escherichia coli K1 infection for 6 hrs by ELISA; type: functional, cell-based; in short: as §4
# BMDC [16] = test: Inhibition of Escherichia coli K1 infection-induced immune response in C57BL/6 mouse BMDC assessed as increase in IL10 secretion at 25 uM pretreated for 60 to 120 mins followed by Escherichia coli K1 infection for 6 hrs by ELISA; type: functional, cell-based; in short: as §4
# Mus musculus [17] = test: Antiseptic activity in Balb/c mouse model of Escherichia coli K1 infection-induced sepsis assessed as reduction in serum AST level at 1 mg/kg, ip pretreated for 1 hr followed by Escherichia coli K1 infection measured after 2 hrs by ELISA; type: functional, organism-based
# Mus musculus [18] = test: Antiseptic activity in Balb/c mouse model of Escherichia coli K1 infection-induced sepsis assessed as reduction in bacterial count in liver at 1 mg/kg, ip pretreated for 1 hr followed by Escherichia coli K1 infection measured after 12 hrs; type: functional, organism-based
# In short: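 Pretreatment was 1 mg·kg−1 i.p. 1 h before i.p. E. coli K1 (1 × 10^6 CFU per mouse) in BALB/c mice. At 12 h, lungs, liver and kidneys were homogenized in PBS and diluted 1:1000. 10 μL was plated on LB agar, incubated 24 h at 37 °C, and colonies counted.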
smiles,measurement,setting,value
COc1ccc(-c2oc3cc(O)cc(O)c3c(=O)c2O)cc1O [TAMARIXETIN],inhibition,BMDC [1],Active
same,inhibition,BMDC [2],Active
same,inhibition,BMDC [3],Active
same,inhibition,BMDC [4],inactive
same,Activity,BMDC [5],Active
same,Activity,Mus musculus [6],Active
same,Activity,Mus musculus [7],Active
same,Activity,Mus musculus [8],Active
same,inhibition,BMDC [9],Active
same,inhibition,BMDC [10],inactive
same,inhibition,BMDC [11],Active
same,inhibition,BMDC [12],Active
same,inhibition,BMDC [13],Active
same,inhibition,BMDC [14],inactive
same,inhibition,BMDC [15],inactive
same,inhibition,BMDC [16],inactive
same,Activity,Mus musculus [17],Active
same,Activity,Mus musculus [18],Active
